Laboratory results from ChEMBL document CHEMBL3813675, “Identification of potent and selective retinoic acid receptor gamma (RARγ) antagonists for the treatment of osteoarthritis pain using structure based drug design” (Bioorg Med Chem Lett, 2016).

How the values were obtained:
[1] = target: T1, Retinoic acid receptor gamma (Homo sapiens) (UniProt P13631); assay: Antagonist activity at RARgamma-LBD (unknown origin) expressed in HEK-293 cells assessed as inhibition of ATRA induced Gal4/luciferase gene expression after 24 hrs relative to ATRA; assay type: cell-based; conditions: HEK293
T1 sequence (whole entry): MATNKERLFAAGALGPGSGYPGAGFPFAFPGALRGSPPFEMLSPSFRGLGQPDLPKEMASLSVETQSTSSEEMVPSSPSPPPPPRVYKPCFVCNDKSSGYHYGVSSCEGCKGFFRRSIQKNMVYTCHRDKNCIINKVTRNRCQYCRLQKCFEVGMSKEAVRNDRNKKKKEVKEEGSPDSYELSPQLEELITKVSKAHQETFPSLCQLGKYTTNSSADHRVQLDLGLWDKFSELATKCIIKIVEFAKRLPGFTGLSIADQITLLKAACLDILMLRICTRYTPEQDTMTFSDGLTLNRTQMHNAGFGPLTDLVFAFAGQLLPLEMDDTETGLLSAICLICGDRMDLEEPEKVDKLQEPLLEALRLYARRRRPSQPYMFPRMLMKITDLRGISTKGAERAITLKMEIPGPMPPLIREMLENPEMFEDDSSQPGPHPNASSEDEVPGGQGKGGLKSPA

[2] = target: T2, Retinoic acid receptor alpha/Retinoid X receptor alpha (Homo sapiens, UniProt P10276); assay: Displacement of [3H]-TTNPB from RARalpha/RXRalpha (unknown origin) expressed in baculovirus expression system by scintillation proximity assay
T2 sequence (P10276 whole entry): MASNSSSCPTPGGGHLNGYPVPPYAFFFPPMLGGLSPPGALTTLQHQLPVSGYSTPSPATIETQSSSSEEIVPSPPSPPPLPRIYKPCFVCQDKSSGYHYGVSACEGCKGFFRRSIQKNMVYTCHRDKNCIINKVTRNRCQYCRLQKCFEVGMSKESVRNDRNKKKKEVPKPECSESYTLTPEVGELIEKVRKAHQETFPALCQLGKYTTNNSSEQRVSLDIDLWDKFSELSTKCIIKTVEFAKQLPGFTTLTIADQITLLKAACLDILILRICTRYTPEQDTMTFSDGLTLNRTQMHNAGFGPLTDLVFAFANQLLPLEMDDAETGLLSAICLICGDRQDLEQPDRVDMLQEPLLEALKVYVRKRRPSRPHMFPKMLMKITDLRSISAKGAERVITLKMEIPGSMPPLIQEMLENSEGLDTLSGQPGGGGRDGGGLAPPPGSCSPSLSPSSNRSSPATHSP
T2 sequence (P19793 whole entry): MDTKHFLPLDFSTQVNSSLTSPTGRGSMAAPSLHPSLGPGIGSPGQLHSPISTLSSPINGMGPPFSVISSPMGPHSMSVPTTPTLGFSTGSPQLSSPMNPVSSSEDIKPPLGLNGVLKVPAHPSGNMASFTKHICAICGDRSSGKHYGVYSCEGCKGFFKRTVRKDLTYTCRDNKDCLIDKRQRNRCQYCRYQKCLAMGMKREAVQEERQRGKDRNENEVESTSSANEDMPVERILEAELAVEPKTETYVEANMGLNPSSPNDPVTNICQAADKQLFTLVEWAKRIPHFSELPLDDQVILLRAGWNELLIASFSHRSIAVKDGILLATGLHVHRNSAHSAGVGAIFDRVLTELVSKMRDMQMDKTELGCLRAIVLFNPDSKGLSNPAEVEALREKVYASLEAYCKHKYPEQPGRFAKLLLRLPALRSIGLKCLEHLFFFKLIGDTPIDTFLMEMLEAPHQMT

[3] = target: T1, Retinoic acid receptor gamma (Homo sapiens); assay: Antagonist activity at RARgamma-LBD (unknown origin) expressed in HEK-293 cells assessed as inhibition of ATRA induced Gal4/luciferase gene expression after 24 hrs; assay type: cell-based; conditions: HEK293
[4] = target: T3, Retinoic acid receptor RXR-alpha/gamma (Homo sapiens, UniProt P13631+P19793); assay: Displacement of [3H]-TTNPB from RARgamma/RXRalpha (unknown origin) expressed in baculovirus expression system by scintillation proximity assay
T3 sequence (P13631 whole entry): T1 sequence (whole entry)
T3 sequence (P19793 whole entry): T2 sequence (P19793 whole entry)

[5] = target: T4, Retinoic acid receptor RXR-alpha/Retinoic acid receptor beta (Homo sapiens, UniProt P10826); assay: Displacement of [3H]-TTNPB from RARbeta/RXRalpha (unknown origin) expressed in baculovirus expression system by scintillation proximity assay
T4 sequence (P10826 whole entry): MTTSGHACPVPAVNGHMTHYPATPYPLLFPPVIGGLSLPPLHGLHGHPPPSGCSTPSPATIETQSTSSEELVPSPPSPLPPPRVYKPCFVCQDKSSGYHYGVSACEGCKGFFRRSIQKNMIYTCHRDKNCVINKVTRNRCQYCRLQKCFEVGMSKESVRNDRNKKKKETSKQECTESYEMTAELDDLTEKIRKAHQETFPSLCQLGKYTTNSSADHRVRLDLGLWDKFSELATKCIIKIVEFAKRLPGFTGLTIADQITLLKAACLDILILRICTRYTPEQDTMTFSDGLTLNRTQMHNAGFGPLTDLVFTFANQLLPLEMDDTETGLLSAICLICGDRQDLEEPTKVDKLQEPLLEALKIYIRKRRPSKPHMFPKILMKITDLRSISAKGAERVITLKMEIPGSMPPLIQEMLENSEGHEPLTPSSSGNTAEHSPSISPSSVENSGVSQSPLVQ
T4 sequence (P19793 whole entry): T2 sequence (P19793 whole entry)

Homo sapiens = species on record: Homo sapiens; assay: Selectivity index, ratio of Ki for RARbeta/RXRalpha (unknown origin) to Ki for RARgamma/RXRalpha (unknown origin) expressed in baculovirus expression system
[6] = Selectivity index, ratio of Ki for RARalpha/RXRalpha (unknown origin) to Ki for RARgamma/RXRalpha (unknown origin) expressed in baculovirus expression system; design: species or system Homo sapiens
[7] = Solubility of the compound in simulated intestinal fluid; assay type: ADME
Rattus norvegicus [8] = assay: Toxicity in rat assessed as testicular degeneration at 10 mg/kg, po administered for 14 days; assay type: organism-based; conditions: in vivo, 336 h
Rattus norvegicus [9] = assay: Toxicity in rat assessed as testicular degeneration at 30 mg/kg, po administered for 14 days; assay type: organism-based; conditions: in vivo, 336 h
[10] = AUC in rat at 30 mg/kg, po administered for 14 days; assay type: ADME, organism-based; conditions: in vivo
[11] = Oral bioavailability in rat at 10 mg/kg measured up to 14 days; assay type: ADME, organism-based; conditions: in vivo
[12] = target: T5, Retinoic acid receptor alpha (Homo sapiens, UniProt P10276); assay: Antagonist activity at RARalpha-LBD (unknown origin) expressed in HEK-293 cells assessed as inhibition of ATRA induced Gal4/luciferase gene expression after 24 hrs; assay type: cell-based, HEK293
T5 sequence (P10276 whole entry): T2 sequence (P10276 whole entry)

[13] = AUC in rat at 0.72 mg/kg, po administered for 14 days; assay type: ADME, organism-based; conditions: in vivo
[14] = target: T6, Retinoic acid receptor beta (Homo sapiens) (UniProt P10826); assay: Antagonist activity at RARbeta-LBD (unknown origin) expressed in HEK-293 cells assessed as inhibition of ATRA induced Gal4/luciferase gene expression after 24 hrs; assay type: cell-based; conditions: HEK293
T6 sequence (whole entry): T4 sequence (P10826 whole entry)

[15] = AUC in rat at 10 mg/kg, po administered for 14 days; assay type: ADME, organism-based; conditions: in vivo
Rattus norvegicus [16] = assay: Analgesic activity in MIA-induced osteoarthritis-like joint pain rat model assessed as reduction in differential weight bearing between contralateral and ipsilateral limbs administered on day 9 post MIA challenge as single oral dose; assay type: functional; conditions: 216 h
How it was run: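 Rats received a single intraarticular injection of mono-iodoacetate into one hind limb joint. Joint pain read as differential weight bearing between contralateral and ipsilateral limbs. Compound given as a single oral dose on the day of testing. ED50 derived from the dose-response.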

| SMILES | Imax [1] [%] | Ki [2] [nM] | Kb [3] [nM] | Ki [4] [nM] | Ki [5] [nM] | Ratio Ki (Homo sapiens) | Ratio Ki [6] | solubility ([7]; simulated gi fluid) [µg/mL] | Activity (Rattus norvegicus [8]) | Activity (Rattus norvegicus [9]) | AUC at 336 h [10] [ng·h/mL] | bioavailability [11] [%] | Kb [12] [nM] | AUC at 336 h [13] [ng·h/mL] | Kb [14] [nM] | solubility ([7]; simulated intestinal fluid, read-out: solubility) [µg/mL] | AUC at 336 h [15] [ng·h/mL] | ED50 (Rattus norvegicus [16]) [mg/kg] |
| --- | --- | --- | --- | --- | --- | --- | --- | --- | --- | --- | --- | --- | --- | --- | --- | --- | --- | --- |
| CC1(C)CC=C(c2ccccc2)c2cc(/C=C/c3ccc(C(=O)O)cc3)ccc21 | > 100 | 7.7 | 18.5 | 17.3 | – | – | – | – | – | – | – | – | – | – | – | – | – | – |
| CC(C)(C)c1cc(-c2cc(-c3ccc(C(=O)O)cc3)nn2-c2ccc(C(N)=O)cc2)cc(C(C)(C)C)c1 | 79 | > 1700 | 14.7 | 1.4 | > 2980 | > 2210 | >1259 | – | – | – | – | – | – | – | – | – | – | – |
| CC(C)(C)c1cccc(-c2cc(-c3ccc(C(=O)O)cc3)nn2-c2ccc(S(C)(=O)=O)cc2)c1 | – | 1.8 | – | 1.1 | 4.3 | – | 1.6 | – | – | – | – | – | – | – | – | – | – | – |
| CC(C)(C)c1cc(-c2cc(-c3ccc(C(=O)O)cc3)nn2-c2ccc(C(=O)N3CCOCC3)cc2)cc(C(C)(C)C)c1 | > 100 | > 1700 | 7.2 | 2.3 | > 2980 | > 1320 | >752 | – | – | – | – | – | – | – | – | – | – | – |
| Cc1cc(-c2cc(-c3ccc(C(=O)O)cc3)nn2-c2ccc(S(C)(=O)=O)cc2)cc(C(C)(C)C)c1 | – | 6.2 | – | 1.1 | 10 | – | 5.6 | – | – | – | – | – | – | – | – | – | – | – |
| CN(C)C(=O)c1ccc(-n2nc(-c3ccc(C(=O)O)cc3)cc2-c2cc(C(C)(C)C)cc(C(C)(C)C)c2)cc1 | > 100 | > 1700 | 21.3 | 2.2 | > 2980 | > 1340 | >766 | – | – | – | – | – | – | – | – | – | – | – |
| CC(C)c1cc(-c2cc(-c3ccc(C(=O)O)cc3)nn2-c2ccc(S(C)(=O)=O)cc2)cc(C(C)(C)C)c1 | – | 87 | – | 1.6 | 131 | – | 54 | – | – | – | – | – | – | – | – | – | – | – |
| CC1(C)CCC(C)(C)c2cc(-c3cc(-c4ccc(C(=O)O)cc4)nn3-c3ccc(S(C)(=O)=O)cc3)ccc21 | > 100 | 2.8 | 2.2 | 0.27 | 5.2 | 10 | 10 | – | – | – | – | – | – | – | – | – | – | – |
| CC(C)(C)c1cc(-c2cc(-c3ccc(C(=O)O)cc3)nn2-c2ccc(S(C)(=O)=O)cc2)cc(C(C)(C)C)c1 | > 100 | 461 | 13.5 | 4.4 | 995 | 228 | 106 | < 0.1 | – | – | – | – | – | – | – | – | – | – |
| CN(C)S(=O)(=O)c1ccc(-n2nc(-c3ccc(C(=O)O)cc3)cc2-c2cc(C(C)(C)C)cc(C(C)(C)C)c2)cc1 | > 100 | > 1700 | 11.1 | 4.1 | > 2980 | > 725 | >414 | – | – | – | – | – | – | – | – | – | – | – |
| CN1CCN(C(=O)c2ccc(-n3nc(-c4ccc(C(=O)O)cc4)cc3-c3cc(C(C)(C)C)cc(C(C)(C)C)c3)cc2)CC1 | > 100 | > 1700 | 7.1 | 1.1 | > 2980 | > 2730 | >1560 | – | Non-toxic | Toxic | 36800 | 26 | > 4440 | 154 | 1510 | > 1000 | 9100 | 0.724 |
